The source of these data is ChEMBL document CHEMBL2086265, “Design of inhibitors of Helicobacter pylori glutamate racemase as selective antibacterial agents: incorporation of imidazoles onto a core pyrazolopyrimidinedione scaffold to improve bioavailabilty” (Bioorg Med Chem Lett, 2012).

Series [1] is described as follows: Intrinsic clearance in mouse liver microsomes at 2 uM assessed per mg of protein. The series is classed as ADME, Microsome. Particulars: read-out: CLH. For orientation: Liver microsomes are vesicles of endoplasmic reticulum, rich in cytochrome P450 enzymes.
Series [2] in a line: Intrinsic clearance in human liver microsomes at 2 uM assessed per mg of protein. The series is classed as ADME, Microsome. Particulars: read-out: CLH.
The nature of series [3]: Clearance in mouse at 5 mg/kg, iv and 40 mg/kg, po. Particulars: in vivo. The series is classed as ADME, organism-based.
The test system of series [4] is Helicobacter pylori. The series is described as follows: Antibacterial activity against wild type Helicobacter pylori 055. The class given is functional.
Series [5] is described as follows: Plasma protein binding in mouse at 10 uM after 16 hrs by Dianorm method. The class given is ADME, cell-free. The following applies: read-out: PPB (converted).
Series [6] can be described thus: Volume of distribution at steady state in mouse at 5 mg/kg, iv and 40 mg/kg, po. The series is classed as ADME, organism-based. Particulars: in vivo, read-out: Vdss.
Series [7] deals with T1, Glutamate racemase (Helicobacter pylori J99, UniProt Q9ZLT0).
T1 sequence (Q9ZLT0 whole entry): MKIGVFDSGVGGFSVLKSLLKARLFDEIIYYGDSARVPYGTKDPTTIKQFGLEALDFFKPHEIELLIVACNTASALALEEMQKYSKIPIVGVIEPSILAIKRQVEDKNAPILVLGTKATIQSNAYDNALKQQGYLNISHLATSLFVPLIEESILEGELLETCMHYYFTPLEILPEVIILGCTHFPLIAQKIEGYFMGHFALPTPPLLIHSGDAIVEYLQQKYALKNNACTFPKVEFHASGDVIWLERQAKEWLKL
As to the kind of experiment: Inhibition of Helicobacter pylori J99 glutamate racemase. An outline of the steps:
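The racemase was expressed from the murI gene of H. pylori J99 chromosomal DNA. IC50 was taken as the mean of duplicate determinations, using a method cited from earlier work.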

In series [8] the test system is Helicobacter pylori. As to the kind of experiment: Antibacterial activity against AcrAB-TolC efflux pump-dificient Helicobacter pylori. The class given is functional.
Series [9] is described as follows: Half life in mouse at 5 mg/kg, iv and 40 mg/kg, po. Particulars: in vivo. The class given is ADME, organism-based.
Series [10] is described as follows: Oral bioavailability in mouse at 40 mg/kg. The series is classed as ADME, organism-based. The following applies: in vivo.
The nature of series [11]: Inhibition of Escherichia coli MurI.
Series [12] concerns Helicobacter pylori. As to the kind of experiment: Ratio of MIC for wild type Helicobacter pylori 055 to MIC for AcrAB-TolC efflux pump-dificient Helicobacter pylori.
Series [13] can be described thus: Inhibition of Staphylococcus aureus MurI.
Series [14] can be described thus: Inhibition of Enterococcus faecalis MurI.
For series [15], the system named is Helicobacter pylori. As to the kind of experiment: Antibacterial activity against Helicobacter pylori infected in mouse assessed as log reduction CFU at 10 mg/kg administered BID for 2 days relative to untreated control. The class given is functional.
Series [16] is described as follows: Dissociation constant, pKa of the compound. The series is classed as physicochemical.
Series [17] deals with Helicobacter pylori. The series is described as follows: Antibacterial activity against Helicobacter pylori infected in mouse assessed as log reduction CFU at 40 mg/kg administered QID for 2 days relative to untreated control.
Series [18] in a line: Plasma protein binding in mouse. The class given is ADME, cell-free. Particulars: read-out: PPB (converted). The essentials: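 Plasma protein binding in mouse plasma used a […] compound solution in a dialysis plasma well, incubated at 37 °C for 16 h. Free fraction came from the ratio of drug in buffer to drug in buffer plus plasma wells, both quantified by LC/MS.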

Structures are written as SMILES. In brackets after ≈: the same amount, converted by molar mass.

`Cn1cncc1-c1c2c(=O)n(C)c(=O)n(CC3CC3)c2nn1Cc1ccnc2ccc(Cl)cc12`: the microsomal CLint at 2 µM in [1] is 21 µL/min/mg; in series [2], less than 17 µL/min/mg. Besides, the clearance in series [3] amounted to 14 mL/min/kg. The MIC (as a rule, the least concentration at which growth counts as inhibited) was found to be 2 µg/mL (≈ 4.2 µM) in series [4] and 0.25 µg/mL (≈ 0.525 µM) in series [8]. Also, the fraction unbound at 16 h, 10 µM in series [5] was greater than 0.969. In addition, the Vd in [6] was determined as 1.2 L/kg. Besides, in series [7], the IC50 (commonly the midpoint of a concentration-inhibition curve) was determined as 41 nM. For the same compound, the half-life (commonly the time in which the quantity being followed falls by half) in series [9] was 0.7 h. For the same compound, in [10], the bioavailability (commonly the share of a dose that reaches the circulation, judged against a reference dose that is usually intravenous) was 76%.

Turning to `Cn1cc(C#N)cc1-c1c2c(=O)n(C)c(=O)n(CC3CC3)c2nn1Cc1ccnc2ccc(Cl)cc12`, the microsomal CLint at 2 µM in series [1] is 50 µL/min/mg; in series [2] it was 14 µL/min/mg. Besides, the IC50 in [11] was greater than 400000 nM; in series [7], 25 nM; in [13], greater than 400000 nM; in [14], greater than 400000 nM. For the same compound, the values for the MIC in series [4] and in series [8] were 0.5 µg/mL (≈ 1 µM) and 0.8 µg/mL (≈ 1.6 µM), respectively. Further, in [12], the Ratio entry is recorded as “<=2”.

`CC#CCn1c(=O)c2c(-c3cc(C#N)cn3C)n(Cc3ccnc4ccc(Cl)cc34)nc2n(CC2CC2)c1=O`: the microsomal CLint at 2 µM is greater than 100 µL/min/mg in series [1] and 99 µL/min/mg in [2]. Also, the MIC in series [4] and in series [8] was 2 µg/mL (≈ 3.72 µM) throughout. In series [12], the Ratio entry is “<=2”. This compound also came in with a half-maximal inhibitory concentration (IC50) in series [7] of 74 nM.

For the compound `CCn1c(=O)c2c(-c3cc(C#N)cn3C)n(Cc3ccnc4ccc(Cl)cc34)nc2n(CC2CC2)c1=O`, the figures for the microsomal CLint at 2 µM in series [1] and in series [2] were 17 µL/min/mg and 25 µL/min/mg, respectively. For the same compound, the MIC in [4] is 0.75 µg/mL (≈ 1.46 µM); in series [8], 0.6 µg/mL (≈ 1.17 µM). In addition, the Ratio result in [12] is recorded as “<=2”. In series [7], this compound had an IC50 of 70 nM.

In the case of `C=CCn1c(=O)c2c(-c3nc(C#N)cn3C)n(Cc3ccnc4ccc(Cl)cc34)nc2n(CC2CC2)c1=O`, the microsomal CLint at 2 µM in series [1] and in series [2] was greater than 100 µL/min/mg in each case. For the same compound, the values for the MIC in series [4] and in series [8] were 2 µg/mL (≈ 3.8 µM) and 4 µg/mL (≈ 7.59 µM), respectively. The Ratio entry in [12] is “<=2”. Besides, in series [7], it took 250 nM to reach half-maximal inhibition (IC50).

As for `COc1c(N2CCO[C@@H](CN(C)C)C2)c(F)cc2c(=O)c(C(=O)O)cn(C3CC3)c12`, in series [15], the FC worked out at 5.

In the case of `C=CCn1c(=O)c2c(-c3cc(C#N)cn3C)n(Cc3ccnc4ccc(Cl)cc34)nc2n(CC2CC2)c1=O`, the microsomal CLint at 2 µM stood at 76 µL/min/mg in series [1] and 33 µL/min/mg in [2]. In addition, the results for the MIC in series [4] and in [8] were 1.5 µg/mL (≈ 2.85 µM) and 1 µg/mL (≈ 1.9 µM), respectively. Also, the Ratio result in series [12] is on record as “<=2”. The compound further displayed an IC50 in [7] of 70 nM.

On to `Cc1oc(C#N)cc1-c1c2c(=O)n(C)c(=O)n(CC3CC3)c2nn1Cc1ccnc2ccc(Cl)cc12`, for which the microsomal CLint at 2 µM in series [1] amounted to 63 µL/min/mg; in [2], 38 µL/min/mg. The MIC in [4] and in series [8] was 2 µg/mL (≈ 3.99 µM) throughout. Moreover, the Ratio entry in series [12] is “<=2”. Also, the IC50 in series [7] was determined as 220 nM.

On to `C#CCn1c(=O)c2c(-c3cncn3C)n(Cc3ccnc4ccc(Cl)cc34)nc2n(CC2CC2)c1=O`, for which the figures for the microsomal CLint at 2 µM in series [1] and in [2] were 18 µL/min/mg and less than 14 µL/min/mg, respectively. Besides, the pKa (as a rule, the negative logarithm of the acid dissociation constant) in series [16] amounted to 7.2. The clearance in series [3] is 20 mL/min/kg. The MIC in [4] worked out at 2 µg/mL (≈ 4 µM); in series [8] it was 0.5 µg/mL (≈ 1 µM). The fraction unbound at 16 h, 10 µM in [5] is 0.96. Moreover, the Vd in series [6] came out at 3.6 L/kg. In [7], this compound yielded an IC50 of 24 nM. Also, the FC in series [17] was 1. The half-life in [9] was 2.1 h. In addition, the bioavailability in series [10] worked out at 100%.

On to `C#CC(C)n1c(=O)c2c(-c3cc(C#N)cn3C)n(Cc3ccnc4ccc(Cl)cc34)nc2n(CC2CC2)c1=O` (stereo not given), for which the values for the microsomal CLint at 2 µM in series [1] and in [2] were greater than 100 µL/min/mg and 91 µL/min/mg, respectively. In addition, the MIC in series [4] amounted to 2 µg/mL (≈ 3.72 µM); in series [8], 8 µg/mL (≈ 14.9 µM). In addition, the Ratio result in [12] is listed as “<=2”. In [7], this compound returned an IC50 of 160 nM.

Turning to `CC(C)n1c(=O)c2c(-c3cncn3C)n(Cc3ccnc4ccc(Cl)cc34)nc2n(CC2CC2)c1=O`, the microsomal CLint at 2 µM in [1] turned out to be 51 µL/min/mg; in series [2], 53 µL/min/mg. The MIC in [4] and in [8] was 16 µg/mL (≈ 31.7 µM) each time. The Ratio result in series [12] is “<=2”. Further, half-maximal inhibition in [7] (IC50) was put at 220 nM.

Consider `Cn1cc(S(C)(=O)=O)cc1-c1c2c(=O)n(C)c(=O)n(CC3CC3)c2nn1Cc1ccnc2ccc(Cl)cc12`, for which the IC50 is greater than 400000 nM in [11], 34 nM in [7], greater than 400000 nM in series [13] and greater than 400000 nM in [14]. This compound also yielded a clearance in [3] of 15 mL/min/kg. In addition, the lowest concentration to inhibit growth in series [4] (MIC) was 2 µg/mL (≈ 3.62 µM). Further, in [18], the fraction unbound is 0.03. For the same compound, the bioavailability in [10] came out at 13%.

Take `C#CCn1c(=O)c2c(-c3nc(C#N)cn3C)n(Cc3ccnc4ccc(Cl)cc34)nc2n(CC2CC2)c1=O`: the results for the microsomal CLint at 2 µM in [1] and in series [2] were 28 µL/min/mg and less than 14 µL/min/mg, respectively. For the same compound, the MIC in series [4] stood at 1 µg/mL (≈ 1.9 µM); in [8], 2 µg/mL (≈ 3.81 µM). In addition, the Ratio entry in [12] is on record as “<=2”. For the same compound, in [7], the IC50 was 89 nM.

Turning to `C#CCn1c(=O)c2c(-c3cc(C#N)cn3C)n(Cc3ccnc4ccc(Cl)cc34)nc2n(CC2CC2)c1=O`, the microsomal CLint at 2 µM was 16 µL/min/mg in [1] and less than 14 µL/min/mg in series [2]. For the same compound, the MIC amounted to 0.75 µg/mL (≈ 1.43 µM) in [4] and 0.3 µg/mL (≈ 0.573 µM) in series [8]. For the same compound, the Ratio result in [12] was “<=2”. Further, the IC50 in [7] is 28 nM.

In the case of `C#CC(C)n1c(=O)c2c(-c3cncn3C)n(Cc3ccnc4ccc(Cl)cc34)nc2n(CC2CC2)c1=O` (stereo not given), the results for the microsomal CLint at 2 µM in series [1] and in series [2] were 65 µL/min/mg and 21 µL/min/mg, respectively. For the same compound, the MIC in series [4] and in series [8] was 8 µg/mL (≈ 15.6 µM) each time. The Ratio entry in series [12] is given as “<=2”. In [7], this compound came in with an IC50 of 460 nM.

With `C=CCn1c(=O)c2c(-c3cncn3C)n(Cc3ccnc4ccc(Cl)cc34)nc2n(CC2CC2)c1=O`, the microsomal CLint at 2 µM in series [1] was 49 µL/min/mg; in [2], 25 µL/min/mg. Besides, the MIC in [4] came out at 1 µg/mL (≈ 1.99 µM); in [8], 0.8 µg/mL (≈ 1.59 µM). In series [12], the Ratio entry is on record as “<=2”. In [7], this compound had an IC50 of 56 nM.

Regarding `CCn1c(=O)c2c(-c3nc(C#N)cn3C)n(Cc3ccnc4ccc(Cl)cc34)nc2n(CC2CC2)c1=O`, the microsomal CLint at 2 µM in series [1] was less than 14 µL/min/mg; in [2], 51 µL/min/mg. The MIC in [4] and in series [8] was 2 µg/mL (≈ 3.88 µM) throughout. In series [12], the Ratio result is on record as “<=2”. In series [7], this compound came in with an IC50 of 180 nM.

Turning to `CC(C)Cn1c(=O)n(C)c(=O)c2c(-c3ccncc3)n(Cc3cccc4ccccc34)nc21`, the IC50 in series [11], in [13] and in series [14] was greater than 400000 nM throughout.
